An excerpt weighted towards active compounds, which were near 1.8% of everything screened.
M5 antag – antagonists of human muscarinic M5 receptor (CHRM5); P08912; CHO-hM5 cells, Fluo-8 calcium fluorescence, ACh EC80; inhibition, % at 3 µM; actives 0.59% (n = 360,000);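 active = inhibition above a per-plate cutoff, the mean of that plate's test compounds plus 3 SD, cut at about 27% in these data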;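 note: 0% = acetylcholine EC80 with DMSO and 100% = DMSO without agonist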
CHRM4 antagonist – CHRM4 antagonism in calcium assay. P08173. inhibition, % at 3 µM. actives 0.73% (n = 360,000). CHO-hM4 cells, ACh EC80, Fluo-8 calcium fluorescence;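 active = inhibition above its plate's cutoff, the mean inhibition of sample wells plus 3 SD, cut at about 27% in these data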;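 note: 0% = acetylcholine EC80 with DMSO and 100% = DMSO without agonist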
Target sequence (P08173 whole entry, looked up): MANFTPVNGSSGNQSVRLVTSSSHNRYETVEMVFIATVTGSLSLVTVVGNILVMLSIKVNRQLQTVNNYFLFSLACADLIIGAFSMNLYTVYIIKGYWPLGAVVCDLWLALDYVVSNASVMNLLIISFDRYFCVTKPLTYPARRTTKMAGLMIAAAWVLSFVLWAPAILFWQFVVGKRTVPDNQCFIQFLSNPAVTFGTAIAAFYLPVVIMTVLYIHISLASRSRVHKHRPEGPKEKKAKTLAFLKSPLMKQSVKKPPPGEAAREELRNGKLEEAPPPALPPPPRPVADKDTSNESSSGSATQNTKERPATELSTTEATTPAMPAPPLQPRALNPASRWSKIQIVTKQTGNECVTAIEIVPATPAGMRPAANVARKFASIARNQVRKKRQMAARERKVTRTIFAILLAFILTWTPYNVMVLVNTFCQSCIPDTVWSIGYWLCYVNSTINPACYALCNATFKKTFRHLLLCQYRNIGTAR
M4 ag – agonists of human muscarinic M4 receptor (CHRM4); CHO-K1 hM4/Gqi5, Fluo-8 calcium fluorescence; vehicle 0%, full acetylcholine response 100%; actives 0.14% (n = 360,000); AID 624127; activation, % at 3 µM; P08173;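 active = activation above the run mean over all test wells plus 3 SD, cut at about 32% in these data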;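 note: peak over basal fluorescence ratio per well then scaled between controls; 0% = DMSO wells and 100% = acetylcholine at EC100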
CHRM5 PAM – CHRM5 positive allosteric modulation; CHO-K1 hM5, Fluo-8 calcium, ACh EC20 PAM; 0% = ACh EC20, 100% = ACh EC100; activation, % at 3 µM; actives 0.3% (n = 360,000);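 active = activation above the run cutoff, the mean activation of all test compounds plus 3 SD, cut at about 18% in these data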
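Assay system: CHO-K1 hM5 cells / Incubation: Fluo-8 loading 80 min at 37 °C plus 30 min room temperature / Technique: Fluo-8 calcium dye fluorescence, kinetic read / Repeats: single replicate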
M4 PAM – potentiates acetylcholine response at human M4 receptor. P08173. CHO-K1 hM4/Gqi5, Fluo-8 calcium fluorescence, ACh EC20; 0% = ACh EC20, 100% = maximal ACh. activation, % at 3 µM. actives 0.4% (n = 360,000);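 active = activation above its plate's cutoff, the mean activation of sample wells plus 3 SD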
CHRM5 agonist – agonists of human muscarinic M5 receptor (CHRM5) | P08912 | AID 624037 | CHO-K1 hM5 cells, Fluo-8 calcium fluorescence; 0% DMSO wells, 100% maximal acetylcholine response | activation, % at 3 µM | actives 0.19% (n = 360,000);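 active = activation above the run's mean over test compounds plus 3 SD, cut at about 23% in these data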;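 note: signal is peak over basal fluorescence ratio across the kinetic read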
* = called active by the depositor.

SMILES | M5 antag | CHRM4 antagonist | M4 ag | CHRM5 PAM | M4 PAM | CHRM5 agonist
O=C(N/N=C/c1ccncc1)c1nc(-c2ccccc2)n2c1CCCCC2 | 9.7 | 28.7* | 2.1 | -5.2 | -1.2 | -3.7
Cc1onc(-c2ccccc2)c1C(=O)Nc1nnc(-c2ccncc2)s1 | -14.9 | 4.0 | -0.9 | 14.4 | 31.1* | 9.7
COc1ccc(CC(=O)Nc2cccc(-c3nnc(-c4ccc(C)cc4)o3)c2)cc1OC | -3.1 | 1.9 | 5.8 | -4.7 | -10.1 | 3.6
C=CCn1c(COc2ccc(F)cc2)nnc1SCC(=O)NC1CC1 | -1.6 | -8.5 | 0.2 | 4.0 | 3.8 | 3.5
COc1ccccc1C(CNC(=O)c1ccc(S(=O)(=O)N2CCCCC2)cc1)N(C)C (stereo unspecified) | 5.9 | -9.2 | 1.0 | 1.6 | 7.7 | -1.6
CC(C)N(C(=O)C(=O)c1cccn1-c1ccccc1C#N)C(C)C | -14.0 | 1.1 | 1.2 | 15.7 | 17.4* | -1.9
COC(=O)c1ccc(CN2CCC(CO)(CCOc3ccccc3)CC2)cc1 | 27.1* | 48.2* | 4.5 | -29.1 | -15.7 | -16.1
Cc1cc(C(=O)CSc2nc3ccccc3[nH]2)c(C)n1Cc1ccco1 | 27.5* | 11.9 | 19.2 | -17.0 | -25.7 | 7.1
COc1ccc(C2C(C(=O)NCc3ccco3)CCC(=O)N2c2ccc(OC)cc2)cc1 (stereo unspecified) | 3.2 | -5.1 | 0.3 | 46.0* | 4.0 | -4.3
O=C(O)CCS(=O)(=O)c1ccccc1Cl | 5.4 | 3.5 | -0.5 | -0.9 | -5.5 | 0.3
CN(c1ccccc1)S(=O)(=O)c1cccc2ccccc12 | 0.5 | 5.3 | -1.9 | 5.5 | -1.5 | -2.0
CC(=O)Nc1ccc(N2C(=O)c3cccc4c(O)ccc(c34)C2=O)cc1 | 27.9* | 29.4* | 146.7* | -17.1 | -23.3 | 63.6*
COC(=O)C(C)(C(=O)OC)c1ccccc1[N+](=O)[O-] | 0.7 | -7.1 | 0.6 | -2.6 | 4.2 | -3.9
O=S(=O)(Nc1nc2ccccc2nc1NCCO)c1cccc(Cl)c1 | -4.2 | 28.7* | -1.5 | -2.6 | -14.3 | -4.1
COc1ccc(F)cc1-c1cc(C(=O)N2CCc3ccccc3C2)[nH]n1 | 9.5 | -14.4 | 2.4 | -0.4 | 4.7 | -1.8
CC1CCCCN1C(=O)CSc1nc(-c2ccccc2)cc(=O)[nH]1 (stereo unspecified) | -8.8 | -2.7 | 2.0 | 20.0* | 8.7 | 1.1
COc1ccc(CNC(=O)CSc2nn3c(=O)c(C(C)(C)C)nnc3s2)cc1OC | 0.9 | -3.1 | 4.2 | -5.0 | -2.6 | -9.5
CCOC(=O)C1CCN(Cc2ccc(OCc3ccccc3)cc2)CC1 | 18.6 | 38.8* | 3.3 | -10.9 | -16.2 | -19.3
CCOC(=O)C1=C(C)OC(N)=C(C#N)C1c1cc(F)ccc1F (stereo unspecified) | 8.5 | 30.3* | 0.6 | -7.3 | -1.9 | -3.0
Cc1c(C(c2ccccc2O)c2c(C)n(C)n(-c3ccccc3)c2=O)c(=O)n(-c2ccccc2)n1C | 5.0 | -1.5 | 1.1 | 5.7 | 12.6 | 0.5
CCOCCCNc1ncnc2c1[nH]c1ccccc12 | 8.1 | 7.2 | 14.1 | -22.9 | -7.1 | 6.9
COc1cc(/C=C2\COC/C(=C\c3ccc(O)c(OC)c3)C2=O)ccc1O | 10.2 | 5.5 | 11.1 | -15.9 | -8.1 | -12.2
CSc1nc(-c2ccc(Cl)cc2)c(C#N)c(=O)n1C | -3.1 | -10.0 | 1.8 | 4.4 | 20.1* | 2.9
Cc1onc(-c2c(Cl)cccc2Cl)c1C(=O)N1CCc2ccccc2C1 | 11.6 | 32.0* | -1.1 | -21.8 | -16.1 | -7.6
CNS(=O)(=O)c1ccc(NC(=O)c2ccccn2)cc1 | 6.8 | -1.8 | 3.4 | -1.3 | 28.2* | 1.4
SMILES | M5 antag | CHRM4 antagonist | M4 ag | CHRM5 PAM | M4 PAM | CHRM5 agonist
CSCC[C@H](NC(=O)c1cccc(S(=O)(=O)N2CCCCC2)c1)c1nc2ccccc2[nH]1 | -5.0 | -5.6 | 1.3 | 4.2 | 2.9 | 2.2
CCN1CCN(c2ccc(NC(=O)c3ccc(Cl)c(S(=O)(=O)N4CCCC4)c3)cc2)CC1 | 55.9* | 47.9* | 7.9 | -36.6 | -13.2 | -7.6
CCOC(=O)N1CCC(NS(=O)(=O)c2ccc(C#N)cc2)CC1 | 4.8 | 3.1 | 0.8 | 1.1 | 1.1 | -2.2
O=C(C1CCN(Cc2ccc(Cl)cc2)CC1)N1CCN(C(c2ccccc2)c2ccccc2)CC1 | 43.7* | 73.9* | -0.3 | -19.1 | -18.1 | -8.2
Cc1ccn2c(NCc3ccccc3)c(-c3cccs3)nc2c1 | -12.1 | -18.4 | 1.6 | 0.7 | 19.6* | -9.5
C[C@H](NC(=O)c1nc[nH]c1C(=O)NCc1ccc(CNC(=O)OC(C)(C)C)cc1)C(=O)OCc1ccccc1 | 29.3* | 49.7* | 24.1 | -39.3 | -12.6 | 2.2
COc1ccc(CN2CCC(CO)(CCOc3ccccc3)CC2)cc1C | 5.9 | -2.6 | 3.9 | -1.1 | 5.6 | -2.4
Cc1ccccc1N(CC(=O)NCCc1ccccc1)C(=O)c1csnn1 | 6.0 | 5.7 | 0.3 | 0.3 | -1.7 | 0.3
CN(CC1COCCO1)C(=O)c1cc(COc2c(F)cccc2F)on1 (stereo unspecified) | -0.3 | 1.8 | 3.2 | -0.3 | 23.5* | -0.2
CC1=CC(C)(C)N2C(=O)C(=Nc3ccc(O)cc3)c3cccc1c32 | 5.1 | 25.6 | -0.4 | 6.3 | 22.7 | 38.0*
CCOC(=O)c1ccc(N=C2C(=S)N(c3ccc(C(=O)OCC)cc3)C(=N)N2/N=C/c2ccccc2)cc1 | 87.0* | 99.3* | 0.8 | -19.5 | -30.7 | -7.2
O=C(N/N=C/c1ccc(F)cc1)c1ccc(OCc2ccccc2)cc1 | 1.3 | 12.4 | 1.0 | -2.8 | -3.1 | -1.9
O=C(CCNc1ccc(Cc2ccncc2)cc1)c1cccc([N+](=O)[O-])c1 | 21.6 | 27.6* | 3.1 | -16.5 | -19.4 | -7.9
O=C(NCc1ccco1)c1ccc2c(c1)C(=O)N(C1CCCCC1)C2=O | -1.8 | 14.2 | 0.4 | 2.0 | 32.1* | 3.1
CCOc1ccc(S(=O)(=O)N=C(c2ccccc2)N2CCOCC2)cc1 | -5.1 | -8.6 | 1.4 | 6.8 | 13.6 | 2.0
O=C(C[C@@H]1C/C=C/CC[C@@H](Cc2ccc(F)cc2)C(=O)O[C@@H](c2ccccc2)CNC1=O)NCCO | 30.9* | 7.9 | 10.3 | -25.9 | -4.4 | 0.6
CN(C)/C=C1\C=C2C(=O)c3ccccc3N2C1=O | 24.8 | 10.4 | 64.8* | -23.4 | -30.5 | 109.8*
COc1ccc(CNC(=O)c2[nH]c(C)c(C(C)=O)c2C)cc1 | 17.6 | 9.3 | 1.6 | -3.2 | -1.6 | -2.3

Screening results deposited in PubChem by The Scripps Research Institute Molecular Screening Center.
